Shown are actives, neighbours in structure and some others; about 3.7% of the full set was active somewhere.
KCNK9 block: human KCNK9 channel inhibition. B-score at 10 µM. 310,000 compounds, 1.2% hits. AID 488922. HEK293 KCNK9, FluxOR thallium flux fluorescence; hits give low values;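 active = ratio B-score over 3 SD below the library mean, with starting fluorescence within 5 SD of its mean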;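 also: negative B-score means less thallium flux so channel inhibition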
KCNK3 inh: human KCNK3 channel inhibition, primary screen; CHO-KCNK3 thallium flux, FluxOR fluorescence; hits give low values; 340,000 compounds, 0.84% hits; AID 602410; O14649; B-score at 10 µM;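 active = B-score under library mean minus 4 SD, starting fluorescence ratio at most library mean plus 5 SD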;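 also: more negative B-score means stronger inhibition of thallium flux through KCNK3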
Target sequence (O14649 whole entry, looked up): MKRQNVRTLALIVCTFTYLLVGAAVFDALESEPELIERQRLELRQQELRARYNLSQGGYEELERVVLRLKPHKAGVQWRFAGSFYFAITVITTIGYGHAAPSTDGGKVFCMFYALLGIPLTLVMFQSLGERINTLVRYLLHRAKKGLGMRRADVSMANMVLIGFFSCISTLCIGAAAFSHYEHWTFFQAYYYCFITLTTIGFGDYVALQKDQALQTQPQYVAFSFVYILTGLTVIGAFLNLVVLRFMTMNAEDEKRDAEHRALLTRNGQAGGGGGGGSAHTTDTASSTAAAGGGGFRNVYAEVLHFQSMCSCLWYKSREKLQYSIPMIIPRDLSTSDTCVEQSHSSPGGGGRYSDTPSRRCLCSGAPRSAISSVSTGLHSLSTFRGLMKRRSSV
Kir21 inh: Kir2.1 (mouse) channel inhibition; 310,000 compounds, 0.85% hits; P35561; HEK293-Kir2.1, FluxOR thallium flux fluorescence; hits give low values; B-score at 10 µM;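 active = fluorescence ratio B-score at or below minus 3 SD of library scores, with starting-brightness B-score within 2 SD, cut at about -4.2 in these data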;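 also: channel flux triggered by added potassium and thallium sulfate stimulus; B-score of peak minus minimum fluorescence over baseline after thallium stimulus; more negative B-score means stronger Kir2.1 block with less thallium influx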
hERG rescue: hERG (human) protection from proarrhythmic block | Q12809 | AID 1511 | CHO-hERG, FluxOR thallium flux, dofetilide IC70 present | 310,000 compounds, 0.51% hits | activation (rescue from dofetilide block), less the hit threshold, % at 10 µM;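 active = activation above the mean of controls blocked by dofetilide plus 5 SD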;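 also: thallium influx through hERG after potassium depolarization seen as dye fluorescence rise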
KCNQ1 inh: inhibitors of human KCNQ1 potassium channel | P51787 | CHO-K1 KCNQ1, FluxOR thallium flux fluorescence; hits give high values | B-score at 10 µM | 310,000 compounds, 1.3% hits;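 active = compounds whose thallium flux B-score, printed positive for inhibition, exceeds three library SD while starting fluorescence stays within three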;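 also: channel opened by potassium depolarization with thallium stimulus after 20 min compound exposure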
KCNQ1 pot: potentiators or activators of human KCNQ1 potassium channel | P51787 | CHO-K1 KCNQ1, thallium flux FluxOR fluorescence; hits give high values | B-score at 10 µM | 310,000 compounds, 0.35% hits | AID 2648;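 active = fluorescence ratio B-score, a plate-corrected score, at least three library SD, with initial intensity B-score within 5 SD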
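System: CHO-K1 cells stably expressing KCNQ1 / Medium: assay buffer for compound exposure, DMSO matched across wells / Reagent: thallium- and potassium-containing depolarizing buffer / Compound: one concentration, matched DMSO / Incubation: 20 min compound pretreatment at room temperature / Measured by: kinetic FluxOR fluorescence, 10 s baseline plus 110 s post-stimulus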
KCNK9 inh conf: confirmation of human KCNK9 potassium channel inhibitors; shares compounds with KCNK9 block; HEK293 KCNK9 cells, FluxOR thallium flux fluorescence; inhibition, % at 10 µM; 4,900 compounds, 43% hits;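 active = thallium signal inhibited by more than 5 SD of the compound-free buffer control wells, on both duplicate plates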
Kir21 sel: selectivity of KCNK9 modulators against mouse Kir2.1; inhibition, % at 10 µM; 4,900 compounds, 4% hits; shares compounds with KCNK9 block; Kir2.1 cells, FluxOR thallium flux fluorescence;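 active = thallium signal drop more than 5 SD beyond the mean of the no-compound control wells, seen in both duplicate plates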;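 also: signal is fluorescence rise after thallium addition divided by baseline fluorescence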
HEK293 Tl ctr: second counter-screen for KCNK9 modulators: effect in non-induced cells. non-induced KCNK9-HEK293, FluxOR thallium flux. inhibition, % at 10 µM. 4,900 compounds, 40% hits. shares compounds with KCNK9 block. AID 492997;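 active = thallium signal drop beyond 5 SD of the untreated control mean, on both duplicate plates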
Hits are given with their value; 0 = inactive; - = not tested or not shown.

SMILES | KCNK9 block | KCNK3 inh | Kir21 inh | hERG rescue | KCNQ1 inh | KCNQ1 pot | KCNK9 inh conf | Kir21 sel | HEK293 Tl ctr
CC(C)(C)c1cc(-c2csc(Nc3ccccc3)[n+]2Cc2ccc(C(=O)O)cc2)cc(C(C)(C)C)c1O | 0 | 0 | 0 | 0 | 0 | 15 | 0 | 0 | 0
COc1ccc(OC)c(/C=C2\SC(=S)N(NS(=O)(=O)c3ccc(C)cc3)C2=O)c1 | 0 | 0 | 0 | 0 | 0 | 0 | 0 | 0 | 0
Cc1ccc(CCc2nnc(SCC(=O)Nc3cccc(Cl)c3)n2-c2ccccc2)o1 | 0 | 0 | 0 | 0 | 0 | 0 | 0 | 0 | 0
O=C(CC1C(=O)NCCN1Cc1cccc(F)c1F)NCCCC1CCCC1 (stereo unspecified) | 0 | 0 | 0 | 0 | 0 | 0 | - | - | -
COC(=O)c1sccc1NC(=S)N1CC(C)CC(C)C1 (stereo unspecified) | 0 | 0 | 0 | 0 | 0 | 0 | 0 | 0 | 28%
COc1ccccc1/C=C/C=N/n1c(-c2ccc(Cl)cc2)n[nH]c1=S | 0 | 0 | 0 | 0 | 0 | 0 | 0 | 0 | 0
CC(C)C(=O)N1CCN(c2nc(-c3ccccc3)c3c(c2C#N)CCCC3)CC1 | -8.6 | 0 | 0 | 0 | 0 | 0 | 40% | 0 | 0
COCCCN(Cc1ccco1)C(=O)Cn1ncc2c(=O)oc3ccc(C)cc3c21 | 0 | 0 | 0 | 0 | 0 | 0 | - | - | -
O=C(c1cc(COc2ccc(F)cc2F)on1)N1CC[C@@H]2CCCC[C@H]2C1 | 0 | 0 | 0 | 0 | 0 | 0 | 0 | 0 | 0
Cn1c(=O)[nH]c(=O)c2c1nc(N1CCN(c3cccc(Cl)c3)CC1)n2CCCc1ccccc1 | 0 | - | 0 | 0 | 0 | 0 | - | - | -
CCCN(C(=O)CSc1cc(-c2ccccc2)c2ccc(OC)cc2n1)C1CCS(=O)(=O)C1 (stereo unspecified) | -8.4 | 0 | 0 | 0 | 0 | 0 | 48% | 0 | 28%
O=C(/C=C/c1cccs1)NC(=S)Nc1ccc(S(=O)(=O)Nc2ccccc2C(F)(F)F)cc1 | 0 | 0 | 0 | 0 | 0 | 0 | 0 | 0 | 0
COc1cc(COc2ccc3c(C)c(Cc4ccccc4)c(=O)oc3c2)cc(OC)c1OC | 0 | 0 | 0 | 0 | 0 | 0 | 0 | 0 | 0
COc1ccc(S(=O)(=O)N2CCCC2c2cccs2)cc1 (stereo unspecified) | 0 | 0 | 0 | 0 | 0 | 0 | - | - | -
COc1ccc(C2Nc3cc(OC)ccc3-n3cccc32)cc1 (stereo unspecified) | 0 | 0 | 0 | 0 | 0 | 0 | 0 | 0 | 0
C=CCc1ccc(OCC(O)CN2CCC(Cc3ccccc3)CC2)c(OC)c1 (stereo unspecified) | 0 | 0 | 0 | 0 | 0 | 0 | - | - | -
Cc1cc(N2CCC(C)CC2)c(F)cc1[N+](=O)[O-] | 0 | 0 | 0 | 0 | 0 | 0 | - | - | -
C/C(=N\Nc1nc2ccccc2[nH]1)c1ccc(N2CCOCC2)cc1 | 0 | 0 | 0 | 0 | 0 | 0 | - | - | -
COc1ccc(Nc2cc(C)nc(N)n2)cc1 | 0 | 0 | 0 | 0 | 0 | 0 | - | - | -
COc1ccc(-c2cc(=O)n(-c3ccc([N+](=O)[O-])cc3)[nH]2)cc1 | 0 | 0 | 0 | 0 | 0 | 0 | 0 | 0 | 0
CCc1nnc(NC(=O)C2Cc3ccccc3CN2S(=O)(=O)CC)s1 (stereo unspecified) | 0 | 0 | 0 | 0 | 0 | 0 | - | - | -
CCCc1nn2c(=O)cc(CSCC(=O)Nc3ccc(C)cc3)nc2s1 | 0 | 0 | 0 | 0 | 0 | 0 | - | - | -
O=C1CC(N2CCN(S(=O)(=O)c3cccc(C(F)(F)F)c3)CC2)C(=O)N1Cc1ccccc1 (stereo unspecified) | 0 | 0 | 0 | 0 | 0 | 0 | 0 | 0 | 0
Cn1c(=O)c2c(SCc3ccccn3)nc(CC(C)(C)C)nc2n(C)c1=O | 0 | 0 | 0 | 0 | 0 | 0 | 0 | 0 | 0
Cc1ccc(C(C)C)c2c1C(c1ccc3c(c1)OCO3)CC(=O)O2 (stereo unspecified) | - | 0 | - | - | - | - | - | - | -
Cc1cc(-c2nn(-c3ccccc3F)cc2CN2CCN(c3ccccn3)CC2)c(C)s1 | 0 | 0 | 0 | 0 | 0 | 0 | 0 | 0 | 0
O=C(/C=C/c1ccccc1Cl)N(Cc1ccc(Cl)cc1)C1CCS(=O)(=O)C1 (stereo unspecified) | -8.2 | 0 | 0 | 0 | 0 | 0 | 55.0% | 0 | 35.5%
CC(C)c1ccc(C2C3=C(COC3=O)Nc3cc4c(cc32)OCO4)cc1 (stereo unspecified) | -9.4 | 0 | 0 | 0 | 0 | 0 | 0 | 0 | 0
O=C(Nc1ccccc1)c1ccc(NCC2CCCO2)c([N+](=O)[O-])c1 (stereo unspecified) | 0 | 0 | 0 | 0 | 0 | 0 | - | - | -

Screening results deposited in PubChem by Johns Hopkins Ion Channel Center.
